Source: PubChem BioAssay
Scp-1 inhibitor: Scp-1 (human) phosphatase inhibition; Q9GZU7; Recombinant Scp1, phosphopeptide, malachite green phosphate absorbance; inhibition, % at 20 µM; 340,000 compounds, 0.88% hits;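 active = inhibition above about 50% at 20 µM, limit read from the data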
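assay system = SCP-1 phosphatase catalytic domain, residues 76-261 | buffer or medium = 50 mM Tris acetate pH 5.5, 0.005% Tween-20, 10 mM MgCl2 | incubation = enzyme reaction 45 min at room temperature, colour 5 min, stabilisation 30 min | signal = Phosphate-binding colour reagent, absorbance read at 630 nm | measure = % inhibition at 20 µM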
STEP block: blocks human striatal-enriched tyrosine phosphatase; inhibition, % at 20 µM; AID 588621; recombinant STEP, OMFP fluorogenic substrate, fluorescence; P54829; 360,000 compounds, 0.25% hits;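 active = inhibition at 20 µM, scaled per plate between control wells, above about 37%, limit read from the data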
Target sequence (P54829 whole entry, looked up): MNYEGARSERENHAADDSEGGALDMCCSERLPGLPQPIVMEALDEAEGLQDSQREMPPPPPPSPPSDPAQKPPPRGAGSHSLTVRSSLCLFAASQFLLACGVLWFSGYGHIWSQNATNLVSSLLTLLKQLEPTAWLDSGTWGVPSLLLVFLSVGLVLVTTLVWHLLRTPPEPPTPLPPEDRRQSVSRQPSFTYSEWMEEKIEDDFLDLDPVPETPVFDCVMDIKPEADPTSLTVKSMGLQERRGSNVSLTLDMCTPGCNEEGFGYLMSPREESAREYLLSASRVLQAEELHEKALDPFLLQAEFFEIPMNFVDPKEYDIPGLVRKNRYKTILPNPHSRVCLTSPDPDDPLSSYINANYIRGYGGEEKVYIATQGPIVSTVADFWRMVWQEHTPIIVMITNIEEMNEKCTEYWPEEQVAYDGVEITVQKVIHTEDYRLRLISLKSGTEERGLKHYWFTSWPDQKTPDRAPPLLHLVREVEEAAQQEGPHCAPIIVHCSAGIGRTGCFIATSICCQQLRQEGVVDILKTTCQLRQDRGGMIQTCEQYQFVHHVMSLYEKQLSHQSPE
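material = STEP tyrosine phosphatase | reagent = fluorogenic phosphatase substrate OMFP at 25 µM final | doses = single compound dose of 20 µM, 1% DMSO final | schedule = 20 min reaction, room temperature, in the dark | measured by = fluorescence, 480/540 nm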
LMPTP block: LMPTP (human) inhibition. recombinant LMPTP-A, OMFP fluorogenic substrate, fluorescence intensity. inhibition, % at 20 µM. P24666. AID 651560. 360,000 compounds, 0.22% hits;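 active = compounds that cut the enzyme signal by at least half of the control window in the single-dose screen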
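Test system: LMPTP-A phosphatase enzyme; input: 0.625 nM LMPTP-A final; reagent: OMFP substrate, 400 µM final; compound dosing: 20 µM single dose, 3% DMSO; incubation: 50 min dark incubation at room temperature; measured by: endpoint fluorescence intensity from OMFP dephosphorylation; measure: % inhibition relative to no-enzyme and uninhibited control wells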
DNMT1 block: DNMT1 (human) enzyme inhibition; inhibition (reported as % activation of signal), % at 10 µM; 360,000 compounds, 0.83% hits; DNMT1 molecular beacon, Hinp1I cleavage, fluorescence; AID 588458; in the data active = inhibition above about 50%
SUMO1-SIM PPI: alters human SUMO1 binding to SIM partners; P63165; SUMO1 binding to a labelled peptide, TR-FRET, 1 h; inhibition, % at 20 µM; 360,000 compounds, 0.33% hits; in the data active = inhibition above about 37%
Target sequence (P63165 whole entry, looked up): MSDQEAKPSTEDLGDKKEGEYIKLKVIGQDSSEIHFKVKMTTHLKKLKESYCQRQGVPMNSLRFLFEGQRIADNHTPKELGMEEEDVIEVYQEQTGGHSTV
Numbers stand for hits; - = inactive; . = no result given. Only some compounds are listed: those with a hit (about 1.7% of all), similar ones and a draw of the others.

SMILES | Scp-1 inhibitor | STEP block | LMPTP block | DNMT1 block | SUMO1-SIM PPI
COc1nc(Nc2nc3ccccc3c(=O)[nH]2)nc2ccc(C)cc12 | - | - | - | - | 47
COc1ccc(N2Cc3ccccc3C2=O)cc1 | - | - | - | - | -
Cn1c(CC(=O)NNC(=O)c2ccc(F)cc2Cl)nc2ccccc21 | - | - | - | - | 43.5
CCc1ccc(S(=O)(=O)N2CCCC(N3CCN(c4ccc(OC)cc4)CC3)C2)cc1 (stereo unspecified) | - | - | - | - | -
Cn1c(=O)c(N)c2c3c(c(Br)ccc31)C(=O)c1ccccc1-2 | - | - | - | 155.0 | -
COc1cccc(C(=O)N2CCC[C@H]2C(=O)N2CCC[C@H]2C(=O)N[C@H](C)c2ccccc2)c1 | . | . | - | . | -
Cc1ccc(-c2nnc(-c3ccc4c(c3)OCO4)o2)cc1 | - | - | - | - | 68.1
c1coc(-c2nnc(-c3ccco3)nn2)c1 | 70.9 | 91.0 | - | 116.3 | 91.8
CCc1ccc(C(C(=O)NC2CCCC2)N(C(=O)c2csnn2)C2CC2)cc1 (stereo unspecified) | - | - | - | - | -
Cc1c2cc[n+](CCN3CCCCC3)cc2c(C)c2c1[nH]c1ccc(O)cc12 | - | - | - | - | 92
COCCCN(C(=O)C1CCC1)c1c(N)n(Cc2ccccc2)c(=O)[nH]c1=O | - | - | - | - | -
CC(CC(=O)c1cccs1)CC(=O)c1cccs1 | - | - | - | - | -
O=C1c2ccccc2C(=O)C1c1ccnc2ccccc12 | - | - | - | 55.7 | -
CNC(=O)OCc1snc(-c2ccccc2)c1COC(=O)NC | . | - | - | - | -
O=C(O)c1ccc(NC2=C/C(=N/S(=O)(=O)c3ccccc3)c3ccccc3C2=O)cc1 | - | - | - | 70.0 | 62.2
Cc1cc(=O)oc2cc(OCC(=O)NCCCN3CCOCC3)ccc12 | - | - | - | - | 40
Cc1cc(C(=O)N/N=C/c2ccc(-c3ccc(C)c(Cl)c3)o2)n[nH]1 | - | - | - | - | -
Cc1cc2c(cc1C)NC1(C(=O)Nc3ccccc31)C1=C(CC(C)(C)CC1=O)N2 (stereo unspecified) | - | - | - | - | 51
CCc1nc2ccc(C(=O)NCCc3c[nH]c4ccccc34)cn2c1N(C)CCCc1ccccc1 | . | - | - | - | -
CCc1ccc(S(=O)(=O)/N=C2\C=C(Nc3cccc(C(=O)O)c3)C(=O)c3ccccc32)cc1 | - | - | - | 63.6 | -
COc1ccc(OCC(=O)N/N=C/c2cccn2-c2cccc(C(=O)O)c2)cc1 | - | - | - | 53 | -
CCCCn1c(N)c(N(CCOC)C(=O)COC(=O)CCOc2ccc(C)cc2)c(=O)[nH]c1=O | - | - | - | - | -
COc1ccccc1NC(=O)CN1C(=O)COc2ccc(C)cc21 | - | - | - | - | -
N=C1/C(=C\c2ccc(-c3ccc(C(=O)O)cc3)o2)C(=O)N=C2SC=C(c3ccccc3)N12 | 81 | 61 | 65 | - | 110
Cc1c(C)c2c(OCC(=O)N3CCC(C(N)=O)CC3)cc3c(c2oc1=O)CCC(C)(C)O3 | - | - | - | - | -
SMILES | Scp-1 inhibitor | STEP block | LMPTP block | DNMT1 block | SUMO1-SIM PPI
Cc1ccccc1C(=O)Nc1cc(NC(=O)c2ccccc2C)cc(C(=O)O)c1 | - | - | - | - | -
Cc1ccc(NC(=O)N/C=C/c2ccco2)cc1C | - | - | - | 56.7 | -
N=C1S/C(=C\c2ccc(-c3cccc(Cl)c3)o2)C(=O)N1c1nccs1 | - | - | - | 112 | -
O=C1C(c2ccnc3ccccc23)=C(O)c2ccccc21 | - | - | - | 51.6 | -
CC(=O)c1c(C)[nH]c(C(=O)OCC(=O)c2ccc3c(c2)NC(=O)CO3)c1C | - | - | - | - | 64.8
Cc1cc(N2CCN(c3nc(-c4ccc([N+](=O)[O-])cc4)cs3)CC2)c2ccccc2n1 | - | - | 95.4 | - | -
O=C(/C=C/c1ccc(Br)cc1)NC(=O)c1ccccc1O | 58.6 | - | 56.5 | - | -
COC(=O)N(C)C[C@H]1OCc2cnnn2CCCC(=O)N([C@@H](C)CO)C[C@H]1C | . | - | - | - | -
O=C(O)Cn1cnc2c(=S)nc[nH]c21 | - | - | - | - | -
Cc1c(C(=O)Nc2ccccn2)sc2nc3n(c(=O)c12)CCC3 | - | - | - | - | -
COc1cccc2cc(C(=O)NCc3ccco3)c(=O)oc12 | - | - | - | - | -
Cc1ccc(S(=O)(=O)N(C(=O)c2ccncc2)c2ccc(OC(=O)c3ccncc3)c3ccccc23)c(C)c1 | 60.0 | - | - | - | -
CCCCCCCCn1c2c(c(=N)c3ccccc31)CCC2 | - | - | - | - | -
C[C@@]12CCC3[C@@](CCC4[C@@]3(C)CCC[C@@]4(C)C(=O)N3CCOCC3)(CC1=O)C2 (stereo partly specified) | - | - | - | - | -
COCCNC(=S)Nc1ccc(N2CCOCC2)c(S(=O)(=O)Nc2ccc(Cl)cc2)c1 | . | - | - | - | -
O=C(COc1cccc(-n2cnnn2)c1)Nc1ccc([N+](=O)[O-])cc1 | - | - | - | - | -
O=C1CC2CC1C(C(=O)O)C2C(=O)O (stereo unspecified) | - | - | - | - | -
N#C/C(=C\c1coc2ccc(O)cc2c1=O)C(=O)Nc1nc2ccccc2s1 | - | - | - | 84.3 | -
O=C1c2cccc3cccc(c23)C(=O)C1(O)O | - | - | 57.2 | - | -
Cc1ccccc1Oc1ncnc2oc(-c3ccccc3)cc12 | - | - | - | - | -
CC(=O)c1c(C)[nH]c(C(=O)OCC(=O)N2CCc3ccccc32)c1C | - | - | - | 50.1 | -
CN(CCOc1ccc(Cl)cc1)C(=O)c1cccc(S(=O)(=O)N2CCN(c3ccc(F)cc3)CC2)c1 | - | - | - | - | -
CSCCC(C(=O)NC(C)(C)C)n1c(-c2ccc3c(c2)OCO3)nc2ccccc21 (stereo unspecified) | . | . | - | . | -
O=C(Nc1ccc(F)cc1)c1sc2cc(C(F)(F)F)cnc2c1-c1cccs1 | - | - | - | - | -
CC1Cc2cc(/C(O)=C3/C(=O)C(=O)N(CC4CCCO4)C3c3ccco3)ccc2O1 (stereo unspecified) | - | - | - | 50.1 | -
COc1ccc(OC)c(C2C(C(=O)c3ccccc3)=C(C)Nc3nc4ccccc4n32)c1 (stereo unspecified) | - | - | - | - | -
CN(C)c1ccc(O)c2c1CC1CC3[C@@H](N(C)C)C(=O)C(C(N)=O)=C(O)[C@]3(O)C(=O)C1=C2O (stereo partly specified) | - | - | - | 90 | -
N=C1/C(=C\c2ccc(-c3cccc(Cl)c3)o2)C(=O)N=C2SC=C(c3ccccc3)N12 | - | - | - | 61 | -
COc1ccccc1CNc1nc(-c2cc(C)n(C)c2C)cs1 | - | - | - | 76 | -
Cc1ccc(NC(=O)CSc2nc3ccccc3c3nc(CCc4c(C)n[nH]c4C)nn23)cc1F | - | - | - | - | 42.5
